Sampled rows, rich in hits. Any-hit rate of the full collection: about 1.6%.
LEDGF integ inh: blockers of LEDGF/p75-dependent integrase strand transfer – biochemical, TR-FRET, high throughput, primary screen | HIV-1 integrase (with human LEDGF/p75) | TR-FRET IN-LEDGF/p75 DNA integration, Eu/Cy5 | inhibition, % at 3.7 µM | actives 0.64% (n = 370,000) | AID 743269, 2014;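 active = inhibition above the screen-wide mean plus 3 SD, cut at about 13% in these data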;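 also: signal is the Cy5 over europium emission ratio at 671 and 618 nm; 0% = plate median of compound wells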
UHRF1 MBD2 ctr: UHRF1 methylated DNA binding inhibitors, primary screen, counter-screen for MBD2 inhibitor project, biochemical, TR-FRET, human UHRF1, single concentration; actives 0.75% (n = 370,000); E3 ubiquitin-protein ligase UHRF1 (Homo sapiens), Q96T88; AID 687016, 2013; inhibition, % at 4.4 µM; UHRF1 binding to methylated oligo; in the data active = inhibition above about 21%;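 also: UHRF1 SRA domain binding a hemimethylated CpG hairpin DNA probe; 0% = median of test compound wells and 100% = reference inhibitor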
Target sequence (Q96T88 whole entry, looked up, the tested form may be a part): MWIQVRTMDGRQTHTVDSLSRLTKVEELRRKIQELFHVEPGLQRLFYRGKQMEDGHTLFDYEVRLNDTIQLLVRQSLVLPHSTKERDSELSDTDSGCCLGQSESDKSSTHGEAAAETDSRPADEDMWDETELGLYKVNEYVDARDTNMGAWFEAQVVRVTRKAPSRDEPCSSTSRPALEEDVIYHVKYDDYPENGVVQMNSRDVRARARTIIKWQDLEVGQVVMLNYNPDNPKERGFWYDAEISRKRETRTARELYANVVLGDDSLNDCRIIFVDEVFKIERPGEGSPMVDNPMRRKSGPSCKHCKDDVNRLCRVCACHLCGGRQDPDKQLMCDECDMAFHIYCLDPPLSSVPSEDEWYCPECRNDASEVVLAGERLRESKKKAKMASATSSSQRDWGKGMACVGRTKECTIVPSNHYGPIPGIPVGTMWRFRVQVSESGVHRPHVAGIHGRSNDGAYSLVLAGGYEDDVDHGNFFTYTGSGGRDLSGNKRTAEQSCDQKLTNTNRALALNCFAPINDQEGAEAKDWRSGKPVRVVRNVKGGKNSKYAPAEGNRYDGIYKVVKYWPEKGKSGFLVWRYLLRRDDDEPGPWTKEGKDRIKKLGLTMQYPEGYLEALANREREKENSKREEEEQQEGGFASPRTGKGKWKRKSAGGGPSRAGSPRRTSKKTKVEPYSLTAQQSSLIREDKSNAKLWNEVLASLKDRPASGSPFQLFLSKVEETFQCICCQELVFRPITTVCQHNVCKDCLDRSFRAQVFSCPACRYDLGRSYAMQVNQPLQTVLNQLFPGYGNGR
TDP2 inh: human TDP2 enzyme inhibitors, primary screen, biochemical, epi absorbance, recombinant enzyme | inhibition, % at 12.8 µM | Tyrosyl-DNA phosphodiesterase 2 (Homo sapiens), O95551 | T5PNP hydrolysis, p-nitrophenol absorbance 415 nm | actives 0.34% (n = 370,000);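 active = inhibition above the mean of all tested compounds plus 3 SD, set per campaign, cut at about 25% in these data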;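 also: 0% = DMSO with enzyme and 100% = buffer with substrate but no TDP2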
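Assay system: recombinant human TDP2 / Reagent: T5PNP substrate at 5 mM, a TopII-DNA adduct mimic / Measured by: epi absorbance from released p-nitrophenol / Evaluation: % inhibition relative to enzyme-containing and enzyme-free wells / Control set: enzyme-free and DMSO wells / Replicates: each compound tested once, singlicate / Schedule: enzyme reaction with compound for 2 h at 37 °C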
MBD2 inh: inhibitors of MBD2 binding to methylated DNA, primary screen, biochemical, TR-FRET, DNA-binding domain, human; MBD2 binding to methylated oligonucleotide; Methyl-CpG-binding domain protein 2 (Homo sapiens), Q9UBB5; AID 686964, 2013; actives 0.31% (n = 370,000); inhibition, % at 4.4 µM; in the data active = inhibition above about 13%
TDP2 inh conf: human TDP2 enzyme inhibitors, retest, confirmation, biochemical, epi absorbance, recombinant enzyme; shares compounds with TDP2 inh; absorbance read-out; inhibition, % at 12.8 µM; actives 22% (n = 1,100); AID 743263, 2014; in the data active = inhibition above about 25%;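 also: 0% = vehicle with enzyme and 100% = no enzyme buffer only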
IN multimer up: HIV-1 IN multimer formation enhancers, counter-screen for LEDGF/p75 integration inhibitor project, biochemical, TR-FRET; shares compounds with LEDGF integ inh; TR-FRET HIV-1 integrase multimerization; activation, % at 7.7 µM; actives 17% (n = 2,000); in the data active = activation above about 8.9%
TR-FRET interf: TR-FRET optical interference artefacts, confirmation, artefact control for LEDGF/p75-dependent integration inhibitor project, biochemical, HIV-1 IN multimerization | shares compounds with LEDGF integ inh | TR-FRET optical interference counterscreen | inhibition, % at 7.7 µM | 2,000 tested, under 10 active | AID 1053135, 2014;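 active = inhibition above the mean over all tested compounds plus 3 SD, which no compound reached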;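 also: 0% = integrase with antibodies and DMSO and 100% = antibodies without integrase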
LEDGF integ conf: inhibitors of HIV-1 IN-LEDGF/p75 DNA integration, confirmation, biochemical, TR-FRET. shares compounds with LEDGF integ inh. TR-FRET LEDGF/p75-dependent HIV-1 integration. inhibition, % at 3.7 µM. actives 36% (n = 2,000). AID 1053136, 2014; in the data active = inhibition above about 14%
* = called active by the depositor; ! = a repeat was not active.

Screening CCCNc1nc(Cl)nc(Nc2ccc(Cl)cc2)n1 returned LEDGF integ inh -3.0, UHRF1 MBD2 ctr -2.1, TDP2 inh 5.0 and MBD2 inh 0.5.
COc1ccc(/C=N/Nc2nncn2N)cc1Br was read as LEDGF integ inh 70.3*, UHRF1 MBD2 ctr 7.1, TDP2 inh 75.3*, MBD2 inh -5.1, TDP2 inh conf 7.7, IN multimer up 0.2, TR-FRET interf -0.7 and LEDGF integ conf -6.3.
Screening Cc1ccc(S(=O)(=O)NC2=NCN(CCOC(=O)c3ccccc3)CN2)cc1 returned LEDGF integ inh -1.6, UHRF1 MBD2 ctr 2.2, TDP2 inh -7.3 and MBD2 inh -0.8.
For CCOC(=O)C1C(c2cc(OC)c(OC)c(OC)c2)NC(=S)NC1(O)C(F)(F)F (stereo not drawn) the results were LEDGF integ inh -0.2, UHRF1 MBD2 ctr 0.6, TDP2 inh 6.9 and MBD2 inh 9.7.
O=C(Cc1cccs1)Nc1ccc(Cl)cc1 was read as LEDGF integ inh 1.5, UHRF1 MBD2 ctr 2.7, TDP2 inh -3.6 and MBD2 inh 0.4.
Screening Cc1cc(=O)n(-c2ccc(O)cc2)[nH]1 returned LEDGF integ inh 18.6*, UHRF1 MBD2 ctr 6.4, TDP2 inh 55.9*, MBD2 inh -4.2, TDP2 inh conf 15.0, IN multimer up 1.3, TR-FRET interf -6.5 and LEDGF integ conf -5.1.
Screening COc1ccc(NC(=O)CN2CCC(C(=O)c3ccc(C)cc3)CC2)c(OC)c1 returned LEDGF integ inh -0.8, UHRF1 MBD2 ctr 0.2, TDP2 inh 13.8 and MBD2 inh 1.9.
Screening C(=NN=C(NN=Cc1cccs1)NN=Cc1cccs1)c1cccs1 returned LEDGF integ inh 34.0*, UHRF1 MBD2 ctr 4.8, TDP2 inh 54.4*, MBD2 inh -4.2, TDP2 inh conf -0.8, IN multimer up 0.4, TR-FRET interf -1.3 and LEDGF integ conf -11.3.
Screening CC1=NN(c2ccc(C)cc2C)C(=O)C1C(c1ccccc1O)C1C(=O)N(c2ccc(C)cc2C)N=C1C (stereo not drawn) returned LEDGF integ inh 29.1*, UHRF1 MBD2 ctr 14.4, TDP2 inh 79.1*, MBD2 inh -3.0, TDP2 inh conf 12.2, IN multimer up 1.0, TR-FRET interf -5.1 and LEDGF integ conf -3.8.
For O=C1C=C(NCCc2cc(Br)c(O)c(Br)c2)C(=O)c2ncccc21 the results were LEDGF integ inh 27.8*, UHRF1 MBD2 ctr 14.5, TDP2 inh 47.9*, MBD2 inh -16.3, TDP2 inh conf 59.9*, IN multimer up 15.7*, TR-FRET interf -55.6 and LEDGF integ conf 75.4*.
`O=C(NCCN1CCC(Cc2ccccc2)CC1)C1CCCN(S(=O)(=O)c2cccs2)C1` (stereo not drawn) gave LEDGF integ inh -1.2, UHRF1 MBD2 ctr 3.0, TDP2 inh 2.7 and MBD2 inh -1.4.
Screening COc1ccccc1NC(=O)COC(=O)c1ccc([N+](=O)[O-])s1 returned LEDGF integ inh 16.6*, UHRF1 MBD2 ctr 1.9, TDP2 inh 31.6*, MBD2 inh 5.2, TDP2 inh conf 24.2, IN multimer up 0.3, TR-FRET interf -1.5 and LEDGF integ conf 44.3*.
`O=c1[nH]c(Nc2ccccc2)cc2cc(Br)ccc12` gave LEDGF integ inh 35.0*, UHRF1 MBD2 ctr 9.6, TDP2 inh 83.2*, MBD2 inh 1.5, TDP2 inh conf 57.8*, IN multimer up 1.6, TR-FRET interf -5.6 and LEDGF integ conf 57.6*.
Screening COc1cc(OC)c(OC)cc1CN1CCCC(C(=O)N2CCCCC2)C1 (stereo not drawn) returned LEDGF integ inh 1.3, UHRF1 MBD2 ctr -0.2, TDP2 inh 8.8 and MBD2 inh -5.2.
`COc1cc(/C=N/Nc2nncn2N)ccc1OCc1c(C)no[n+]1[O-]` gave LEDGF integ inh 58.8*, UHRF1 MBD2 ctr 8.2, TDP2 inh 67.7*, MBD2 inh 2.2, TDP2 inh conf 6.0, IN multimer up 0.6, TR-FRET interf -2.8 and LEDGF integ conf -3.0.
Nn1cnnc1N/N=C/c1ccc(Cl)cc1Cl was read as LEDGF integ inh 47.9*, UHRF1 MBD2 ctr 10.8, TDP2 inh 72.9*, MBD2 inh -4.4, TDP2 inh conf -7.4, IN multimer up 0.6, TR-FRET interf -2.0 and LEDGF integ conf -1.6.
Screening CCCC(=Nc1ccc(N)cc1)C1=C(O)C(C(=O)OC)C(C)(C)CC1=O (stereo not drawn) returned LEDGF integ inh 53.8*, UHRF1 MBD2 ctr 17.0, TDP2 inh 52.6*, MBD2 inh 3.2, TDP2 inh conf 11.7, IN multimer up 21.1*, TR-FRET interf -74.8 and LEDGF integ conf 5.2.
Screening C=CCn1c(NC(=O)c2ccccc2Cl)c(C#N)c2nc3ccccc3nc21 returned LEDGF integ inh 29.6*, UHRF1 MBD2 ctr 13.0, TDP2 inh 79.0*, MBD2 inh 17.7*, TDP2 inh conf 45.0*, IN multimer up -3.0, TR-FRET interf 10.8 and LEDGF integ conf 71.5*.
For CCOC(=O)CN1C(=O)S/C(=C/c2ccco2)C1=O the results were LEDGF integ inh -1.0, UHRF1 MBD2 ctr -4.7, TDP2 inh -3.5 and MBD2 inh -3.4.
COC(=O)c1cc(C)nc2c1C(=O)C(=O)C=C2N1CCOCC1 was read as LEDGF integ inh 37.7*, UHRF1 MBD2 ctr 11.7, TDP2 inh 87.4*, MBD2 inh 5.1, TDP2 inh conf 88.6*, IN multimer up 1.2, TR-FRET interf -4.3 and LEDGF integ conf 77.8*.
For Cn1c(=O)c2cc(S(=O)(=O)N3CCN(CCO)CC3)ccc2n(C)c1=O the results were LEDGF integ inh 6.1, UHRF1 MBD2 ctr -1.7, TDP2 inh 5.5 and MBD2 inh -2.5.
`O=C(CN1CCN(c2nc(-c3ccccc3)cs2)CC1)Nc1ccc(F)cc1F` gave LEDGF integ inh 2.9, UHRF1 MBD2 ctr 7.3, TDP2 inh -0.3 and MBD2 inh 2.4.
For CCC[C@H]1[C@@H](OC(=O)NCCc2ccccc2)CC[C@@]23CCCN2C(=O)CCC[C@@H]13 the results were LEDGF integ inh -4.6, UHRF1 MBD2 ctr 0.4, TDP2 inh 5.2 and MBD2 inh -0.5.

Source: PubChem
